Positions of bridges follow the written chain, without caps; N, C: chain ends. Residues, ends and D or L forms follow the SMILES beside them.
How the values were obtained:
[1] = Solubility in the PBS buffer at 1 mg/mL; Limited solubility; assay type: physicochemical
[2] = Inhibition of T6-17 cell proliferation; assay type: functional, Mus musculus; set-up: concentration or dose not given beside the values
In short: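 T6-17 cells (NIH3T3 engineered to overexpress human HER2) seeded overnight at 1000/well in DMEM with 10% FBS, then cultured 48 h in fresh medium with peptide at 1 µg/mL. MTT (5 mg/mL in PBS) added, 2 h at 37 °C. SDS/DMF extraction buffer (pH 4.7) added, overnight at 37 °C, then OD 600 nm read. Each value is the mean of at least four samples.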

[3] = target: T1, Receptor tyrosine-protein kinase erbB-2 (Homo sapiens, UniProt P04626); experiment: Kinetic constant for peptide inhibitor binding to HER2 receptor
In short: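 Surface plasmon resonance at 25 °C. HER2 ectodomain–human IgG Fc fusion was amine-coupled (EDC/NHS, 40 ng/mL in 10 mM NaOAc pH 5.0) to 3500 RU, with a blank reference surface. Peptides were flowed at variable concentrations at 20 µL/min, with 240 s association and 300 s dissociation. Signals were reference- and buffer-subtracted, and kon, koff and KD (koff/kon) were fitted to a pseudo-first-order model.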

[4] = Solubility in the PBS buffer at 1 mg/mL; Good solubility; assay type: physicochemical
[5] = target: T1, Receptor tyrosine-protein kinase erbB-2; experiment: Dissociation constant for peptide inhibitor binding to HER2 receptor
In short: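 Surface plasmon resonance at 25 °C. Recombinant HER2 ectodomain–human IgG Fc fusion was amine-coupled to the sensor chip to 3500 RU. A blank reference surface was subtracted. Peptides were injected at variable concentrations at 20 µL/min, with 240 s association and 300 s dissociation. Signals were buffer-subtracted and fitted to a pseudo-first-order model, and KD was taken as koff/kon.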

T1 sequence (P04626 whole entry, the tested form may be a part): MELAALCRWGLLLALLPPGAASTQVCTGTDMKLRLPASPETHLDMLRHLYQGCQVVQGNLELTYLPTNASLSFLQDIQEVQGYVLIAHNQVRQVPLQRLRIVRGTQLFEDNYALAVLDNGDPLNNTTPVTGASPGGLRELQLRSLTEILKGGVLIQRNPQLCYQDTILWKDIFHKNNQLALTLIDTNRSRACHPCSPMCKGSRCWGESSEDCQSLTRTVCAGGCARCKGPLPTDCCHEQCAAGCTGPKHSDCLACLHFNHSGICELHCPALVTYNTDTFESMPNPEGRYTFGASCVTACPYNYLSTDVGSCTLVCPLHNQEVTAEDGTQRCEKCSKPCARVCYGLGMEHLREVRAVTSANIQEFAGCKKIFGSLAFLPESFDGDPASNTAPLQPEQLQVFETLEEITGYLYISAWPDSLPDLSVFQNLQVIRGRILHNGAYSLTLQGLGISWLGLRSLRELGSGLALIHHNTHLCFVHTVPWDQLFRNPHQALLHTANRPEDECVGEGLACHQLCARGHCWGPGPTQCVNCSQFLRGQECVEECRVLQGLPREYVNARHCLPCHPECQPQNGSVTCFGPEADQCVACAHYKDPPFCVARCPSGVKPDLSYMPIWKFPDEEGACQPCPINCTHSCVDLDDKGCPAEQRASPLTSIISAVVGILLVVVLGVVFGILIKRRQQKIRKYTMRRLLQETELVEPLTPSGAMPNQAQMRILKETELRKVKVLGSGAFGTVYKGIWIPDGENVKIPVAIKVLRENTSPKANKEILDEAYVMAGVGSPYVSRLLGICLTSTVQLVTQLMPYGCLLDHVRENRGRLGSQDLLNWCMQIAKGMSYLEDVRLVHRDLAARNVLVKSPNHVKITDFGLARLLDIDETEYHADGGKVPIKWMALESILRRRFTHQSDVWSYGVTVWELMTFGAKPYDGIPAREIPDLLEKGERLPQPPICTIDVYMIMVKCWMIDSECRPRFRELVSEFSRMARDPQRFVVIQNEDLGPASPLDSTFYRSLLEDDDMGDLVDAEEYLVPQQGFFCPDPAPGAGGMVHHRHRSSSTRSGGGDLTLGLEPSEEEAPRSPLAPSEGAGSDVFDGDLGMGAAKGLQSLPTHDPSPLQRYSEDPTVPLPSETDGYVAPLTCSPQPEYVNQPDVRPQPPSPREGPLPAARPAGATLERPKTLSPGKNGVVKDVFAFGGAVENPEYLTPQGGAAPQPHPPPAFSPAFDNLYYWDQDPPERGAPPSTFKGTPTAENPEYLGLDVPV

| SMILES | S [1] | Inhibition [2] [%] | k off [3] [s⁻¹] | k on [3] [M⁻¹ s⁻¹] | S [4] | Kd [5] [µM] |
| --- | --- | --- | --- | --- | --- | --- |
| CSCC[C@H](NC(=O)[C@H](Cc1ccc(O)cc1)NC(=O)[C@@H]1CSSC[C@H](NC(=O)[C@@H](N)Cc2ccc(O)cc2)C(=O)N[C@@H](CC(=O)O)C(=O)NCC(=O)N[C@@H](Cc2ccccc2)C(=O)N[C@@H](Cc2ccc(O)cc2)C(=O)N[C@@H](C)C(=O)N1)C(=O)N[C@@H](CC(=O)O)C(=O)N[C@H](C(N)=O)C(C)C | Insoluble | 59.6 | 0.000294 | 1960 | – | – |
| CSCC[C@H](NC(=O)[C@@H](Cc1ccc(O)cc1)NC(=O)[C@@H]1CSSC[C@H](NC(=O)[C@H](N)Cc2ccccc2)C(=O)N[C@@H](CC(=O)O)C(=O)NCC(=O)N[C@@H](Cc2ccccc2)C(=O)N[C@@H](Cc2ccc(O)cc2)C(=O)N[C@@H](C)C(=O)N1)C(=O)N[C@@H](CC(=O)O)C(=O)N[C@H](C(N)=O)C(C)C | – | – | 0.000603 | 1720 | Soluble | – |
| CSCC[C@H](NC(=O)[C@H](Cc1ccc(O)cc1)NC(=O)[C@@H]1CSSC[C@H](NC(=O)[C@@H](N)Cc2ccccc2)C(=O)N[C@@H](CC(=O)O)C(=O)NCC(=O)N[C@@H](Cc2ccccc2)C(=O)N[C@@H](Cc2ccc(O)cc2)C(=O)N[C@@H](C)C(=O)N1)C(=O)N[C@@H](CC(=O)O)C(=O)N[C@H](C(N)=O)C(C)C | Insoluble | 35.5 | 0.000453 | 1410 | – | – |
| CC(C)[C@H](NC(=O)[C@H](CC(=O)O)NC(=O)[C@H](CCCCN)NC(=O)[C@H](Cc1ccc(O)cc1)NC(=O)[C@@H]1CSSC[C@H](NC(=O)[C@@H](N)Cc2ccccc2)C(=O)N[C@@H](CC(=O)O)C(=O)NCC(=O)N[C@@H](Cc2ccccc2)C(=O)N[C@@H](Cc2ccc(O)cc2)C(=O)N[C@@H](C)C(=O)N1)C(=O)O (H-FCDGFYACYKDV-OH; disulfide 2-8) | – | 8.4 | 0.00125 | 219 | Soluble | – |
| CSCC[C@H](NC(=O)[C@H](Cc1ccc(O)cc1)NC(=O)[C@@H]1CSSC[C@H](NC(=O)[C@@H](N)Cc2ccccc2)C(=O)N[C@@H](CC(=O)O)C(=O)NCC(=O)N[C@@H](Cc2ccccc2)C(=O)N[C@@H](Cc2ccc(O)cc2)C(=O)N[C@@H](C)C(=O)N1)C(=O)N[C@@H](CC(=O)O)C(=O)N[C@H](C(=O)N[C@@H](CCCCN)C(N)=O)C(C)C (H-FCDGFYACYMDVK-NH2; disulfide 2-8) | Insoluble | – | 0.000512 | 617 | – | – |
| CSCC[C@H](NC(=O)[C@H](Cc1ccc(O)cc1)NC(=O)[C@@H]1CSSC[C@H](NC(=O)[C@@H](N)Cc2ccccc2)C(=O)NCC(=O)N[C@@H](CC(=O)O)C(=O)NCC(=O)N[C@@H](Cc2ccccc2)C(=O)N[C@@H](Cc2ccc(O)cc2)C(=O)N[C@@H](C)C(=O)N1)C(=O)N[C@@H](CC(=O)O)C(=O)N[C@H](C(=O)O)C(C)C (H-FCGDGFYACYMDV-OH; disulfide 2-9) | – | 18.4 | 0.000701 | 922 | Soluble | – |
| CSCC[C@H](NC(=O)[C@H](Cc1ccc(O)cc1)NC(=O)[C@@H]1CSSC[C@H](NC(=O)[C@H](Cc2ccccc2)NC(=O)CN)C(=O)N[C@@H](CC(=O)O)C(=O)NCC(=O)N[C@@H](Cc2ccccc2)C(=O)N[C@@H](Cc2ccc(O)cc2)C(=O)N[C@@H](C)C(=O)N1)C(=O)N[C@@H](CC(=O)O)C(=O)N[C@H](C(=O)O)C(C)C (H-GFCDGFYACYMDV-OH; disulfide 3-9) | – | – | 0.000808 | 1110 | Soluble | – |
| CSCC[C@H](NC(=O)[C@H](Cc1ccc(O)cc1)NC(=O)[C@@H]1CSSC[C@H](NC(=O)[C@@H](N)Cc2ccccc2)C(=O)N[C@@H](CC(=O)O)C(=O)NCC(=O)N[C@@H](Cc2ccccc2)C(=O)N[C@@H](Cc2ccc(O)cc2)C(=O)N[C@@H](C)C(=O)N1)C(=O)N[C@@H](CC(=O)O)C(=O)N[C@H](C(=O)O)C(C)C (stereo in doubt; 2) [listing 1 of 2 here] | Insoluble | 22.3 | – | – | – | – |
| CSCC[C@H](NC(=O)[C@H](Cc1ccc(O)cc1)NC(=O)[C@@H]1CSSC[C@H](NC(=O)[C@@H](N)Cc2ccccc2)C(=O)N[C@@H](CC(=O)O)C(=O)NCC(=O)N[C@@H](Cc2ccccc2)C(=O)N[C@@H](Cc2ccc(O)cc2)C(=O)N[C@@H](C)C(=O)N1)C(=O)N[C@@H](CC(=O)O)C(=O)N[C@H](C(=O)O)C(C)C (stereo in doubt; 2) [listing 2 of 2 here] | – | – | 0.000643 | 990 | – | – |
| CSCC[C@H](NC(=O)[C@H](Cc1ccc(O)cc1)NC(=O)[C@@H]1CSSC[C@H](NC(=O)[C@@H](N)Cc2ccccc2)C(=O)N[C@@H](CC(=O)O)C(=O)NCC(=O)N[C@@H](Cc2ccccc2)C(=O)N[C@@H](Cc2ccc(O)cc2)C(=O)N[C@@H](C)C(=O)N1)C(=O)N[C@@H](CC(=O)O)C(=O)N[C@H](C(=O)O)C(C)C (stereo in doubt; 9) [listing 1 of 2 here] | – | – | – | – | – | 3.56 |
| CSCC[C@H](NC(=O)[C@H](Cc1ccc(O)cc1)NC(=O)[C@@H]1CSSC[C@H](NC(=O)[C@@H](N)Cc2ccccc2)C(=O)N[C@@H](CC(=O)O)C(=O)NCC(=O)N[C@@H](Cc2ccccc2)C(=O)N[C@@H](Cc2ccc(O)cc2)C(=O)N[C@@H](C)C(=O)N1)C(=O)N[C@@H](CC(=O)O)C(=O)N[C@H](C(=O)O)C(C)C (stereo in doubt; 9) [listing 2 of 2 here] | – | – | 0.00106 | 298 | – | – |

Reference: ChEMBL document CHEMBL1134548, “Disabling erbB receptors with rationally designed exocyclic mimetics of antibodies: structure-function analysis” (J Med Chem, 2001)
